From ChEMBL document CHEMBL1165950, “Design and synthesis of new potent anticancer pyrazoles with high FLT3 kinase inhibitory selectivity” (Bioorg Med Chem, 2010)

Key:
Assay type in all cases: functional
EKVX [1] = assay: Cytotoxicity against human EKVX cells assessed as cell growth at 0.001 uM after 48 hrs by sulforhodamine B assay; settings: read-out: Activity
OVCAR-5 = assay: Cytotoxicity against human OVCAR5 cells assessed as cell growth at 0.001 uM after 48 hrs by sulforhodamine B assay; settings: OVCAR-5, 48 h, read-out: Activity
Malme-3M [2] = assay: Cytotoxicity against human MALME-3M cells assessed as cell growth at 0.001 uM after 48 hrs by sulforhodamine B assay; settings: read-out: Activity
ACHN = assay: Cytotoxicity against human ACHN cells assessed as cell growth at 100 nM after 48 hrs by sulforhodamine B assay; settings: read-out: Activity
Method in brief: (§1)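 NCI-60 five-dose screen. Cells were grown in RPMI 1640 with 5% FBS and 2 mM L-glutamine, plated at 5000–40,000 cells/well and preincubated for 24 h. Time-zero plates were TCA-fixed. DMSO-solubilized drug was added at five concentrations (10-fold or ½-log serial dilutions) for 48 h at 37 °C, 5% CO2. Cells were TCA-fixed, stained with 0.4% SRB and read at 515 nm. Percent growth used time-zero, control and test absorbances.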

U-251 = assay: Cytotoxicity against human U251 cells assessed as cell growth at 100 nM after 48 hrs by sulforhodamine B assay; settings: U-251, 48 h, read-out: Activity
SK-OV-3 = assay: Cytotoxicity against human SKOV3 cells assessed as cell growth at 1 uM after 48 hrs by sulforhodamine B assay; settings: SK-OV-3, 48 h, read-out: Activity
SNB-75 [3] = assay: Cytotoxicity against human SNB75 cells assessed as cell growth at 0.01 uM after 48 hrs by sulforhodamine B assay; settings: SNB-75, 48 h, read-out: Activity
COLO 205 = assay: Cytotoxicity against human COLO205 cells assessed as cell growth at 0.001 uM after 48 hrs by sulforhodamine B assay; settings: COLO 205, 48 h, read-out: Activity; method in brief: as §1
[4] = Cytotoxicity against human RPMI8266 cells assessed as cell growth at 0.01 uM after 48 hrs by sulforhodamine B assay; settings: read-out: Activity
PC-3 [5] = assay: Cytotoxicity against human PC3 cells assessed as cell growth at 0.001 uM after 48 hrs by sulforhodamine B assay; settings: PC-3, 48 h, read-out: Activity
DU-145 [6] = assay: Growth inhibition of human DU145 cells after 48 hrs by sulforhodamine B assay; settings: DU-145, 48 h
Method in brief: (§2)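 NCI five-dose SRB assay in RPMI 1640 with 5% FBS and 2 mM L-glutamine. Cells were preincubated 24 h, then exposed 48 h at 37 °C to five concentrations (10-fold or half-log serial dilutions from DMSO stocks). TCA fixation, SRB staining, and absorbance at 515 nm followed. IC50 was taken where [(Ti−Tz)/(C−Tz)]×100 = 50, with Tz as time-zero cell density.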

OVCAR-4 = assay: Cytotoxicity against human OVCAR4 cells assessed as cell growth at 0.001 uM after 48 hrs by sulforhodamine B assay; settings: OVCAR-4, 48 h, read-out: Activity
Malme-3M [7] = assay: Cytotoxicity against human MALME-3M cells assessed as cell growth at 100 nM after 48 hrs by sulforhodamine B assay; settings: read-out: Activity
HOP-62 [8] = assay: Cytotoxicity against human HOP62 cells assessed as cell growth at 1 uM after 48 hrs by sulforhodamine B assay; settings: HOP-62, 48 h, read-out: Activity
NCI-H522 = assay: Cytotoxicity against human NCI-H522 cells assessed as cell growth at 0.01 uM after 48 hrs by sulforhodamine B assay; settings: NCI-H522, 48 h, read-out: Activity
K562 = assay: Cytotoxicity against human K562 cells assessed as cell growth at 0.01 uM after 48 hrs by sulforhodamine B assay; settings: K562, 48 h, read-out: Activity
PC-3 [9] = assay: Cytotoxicity against human PC3 cells assessed as cell growth at 100 nM after 48 hrs by sulforhodamine B assay; settings: PC-3, 48 h, read-out: Activity
HOP-62 [10] = assay: Cytotoxicity against human HOP62 cells assessed as cell growth at 10 uM; settings: read-out: Activity
Method in brief: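 Single-dose NCI-60 screen at 10 µM. Cells were grown in RPMI 1640 with 5% FBS and 2 mM L-glutamine, then treated for 48 h at 37 °C. Protein was measured by SRB staining with absorbance at 515 nm. Percentage growth was recorded, and inhibition percentage was calculated as 100 minus growth percentage.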

DU-145 [11] = assay: Cytotoxicity against human DU145 cells assessed as cell growth at 0.001 uM after 48 hrs by sulforhodamine B assay; settings: DU-145, 48 h, read-out: Activity
EKVX [12] = assay: Cytotoxicity against human EKVX cells assessed as cell growth at 0.01 uM after 48 hrs by sulforhodamine B assay; settings: read-out: Activity
IGROV-1 = assay: Cytotoxicity against human IGROV1 cells assessed as cell growth at 0.001 uM after 48 hrs by sulforhodamine B assay; settings: IGROV-1, 48 h, read-out: Activity
HCT-15 = assay: Growth inhibition of human HCT15 cells after 48 hrs by sulforhodamine B assay; settings: HCT-15, 48 h; for CC50: read-out: LC50 (the source's name)
Method in brief: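 NCI 60-cell screen, five-dose mode. Cells grown in RPMI 1640 with 5% FBS and 2 mM L-glutamine and plated at 5000-40,000 cells/well according to doubling time. After 24 h preincubation, a Tz plate was TCA-fixed. Five concentrations (10-fold or 1/2 log dilutions) were applied for 48 h at 37 °C. SRB staining read at 515 nm. IC50 taken from [(Ti-Tz)/(C-Tz)]×100 = 50.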

CCRF-CEM [13] = assay: Cytotoxicity against human CCRF-CEM cells assessed as cell growth at 0.001 uM after 48 hrs by sulforhodamine B assay; settings: read-out: Activity; method in brief: as §1
SNB-75 [14] = assay: Cytotoxicity against human SNB75 cells assessed as cell growth at 100 nM after 48 hrs by sulforhodamine B assay; settings: SNB-75, 48 h, read-out: Activity
SNB-75 [15] = assay: Cytotoxicity against human SNB75 cells assessed as cell growth at 0.001 uM after 48 hrs by sulforhodamine B assay; settings: SNB-75, 48 h, read-out: Activity
CCRF-CEM [16] = assay: Growth inhibition of human CCRF-CEM cells after 48 hrs by sulforhodamine B assay; method in brief: as §2
HOP-92 = assay: Cytotoxicity against human HOP92 cells assessed as cell growth at 0.001 uM after 48 hrs by sulforhodamine B assay; settings: HOP-92, 48 h, read-out: Activity
NCI-H226 = assay: Cytotoxicity against human NCI-H226 cells assessed as cell growth at 10 uM; settings: read-out: Activity
Method in brief: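 NCI-60 screen: cells grown in RPMI 1640 with 5% FBS and 2 mM L-glutamine, plated at 5000–40,000 cells/well according to doubling time, and preincubated 24 h at 37 °C, 5% CO2. The single 10 µM dose (DMSO stock) was added, then incubated 48 h. Cells were TCA-fixed and stained with 0.4% SRB, read at 515 nm, and growth % calculated against time-zero and control plates.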

786-0 = assay: Cytotoxicity against human 786-0 cells assessed as cell growth at 100 nM after 48 hrs by sulforhodamine B assay; settings: 786-0, 48 h, read-out: Activity; method in brief: as §1

Row | Structure (SMILES) | growth at 0.001 µM (EKVX [1]) [%] | growth at 0.001 µM (OVCAR-5) [%] | growth at 0.001 µM (Malme-3M [2]) [%] | growth at 0.1 µM (ACHN) [%] | growth at 0.1 µM (U-251) [%] | growth at 1 µM (SK-OV-3) [%] | growth at 0.01 µM (SNB-75 [3]) [%] | growth at 0.001 µM (COLO 205) [%] | growth at 0.01 µM [4] [%] | growth at 0.001 µM (PC-3 [5]) [%] | GI50 (DU-145 [6]) [µM] | TGI (DU-145 [6]) [µM] | growth at 0.001 µM (OVCAR-4) [%] | growth at 0.1 µM (Malme-3M [7]) [%] | growth at 1 µM (HOP-62 [8]) [%] | growth at 0.01 µM (NCI-H522) [%] | growth at 0.01 µM (K562) [%] | growth at 0.1 µM (PC-3 [9]) [%] | growth at 10 µM (HOP-62 [10]) [%] | growth at 0.001 µM (DU-145 [11]) [%] | other results
1 | COc1cc(C)cc(-c2c(-c3ccnc(-c4ccc(C(C)=O)cc4)c3)cnn2CC#N)c1 | 95 | 85 | 105 | 90 | 89 | 19 | 78 | 109 | 94 | 101 | 3.42 | > 100 | 102 | 97 | 19 | 81 | 80 | 83 | 78.1 | 109 | LC50 (DU-145 [6]): > 100 µM; growth at 0.01 µM (EKVX [12]): 97%; growth at 0.001 µM (IGROV-1): 107%; GI50 (HCT-15): 3.14 µM; TGI (HCT-15): > 100 µM; CC50 (HCT-15): > 100 µM; growth at 0.001 µM (CCRF-CEM [13]): 96%; growth at 0.1 µM (SNB-75 [14]): 76%; growth at 0.001 µM (SNB-75 [15]): 80%; GI50 (CCRF-CEM [16]): 2.97 µM; LC50 (CCRF-CEM [16]): > 100 µM; TGI (CCRF-CEM [16]): > 100 µM; growth at 0.001 µM (HOP-92): 84%; growth at 10 µM (NCI-H226): 83.7%; growth at 0.1 µM (786-0): 88%
2 | Cc1cc(O)cc(-c2nn(CC#N)cc2-c2ccnc(-c3ccc(Oc4ccccc4)cc3)c2)c1 | 103 | 72 | 88 | 95 | 88 | 63 | 79 | 107 | 100 | 98 | 2.28 | 7.18 | 110 | 93 | 60 | 72 | 44 | 81 | 99.3 | 104 | LC50 (DU-145 [6]): 26.1 µM; growth at 0.01 µM (EKVX [12]): 94%; growth at 0.001 µM (IGROV-1): 98%; GI50 (HCT-15): 2.14 µM; TGI (HCT-15): 5.38 µM; CC50 (HCT-15): 26.1 µM; growth at 0.001 µM (CCRF-CEM [13]): 96%; growth at 0.1 µM (SNB-75 [14]): 78%; growth at 0.001 µM (SNB-75 [15]): 86%; GI50 (CCRF-CEM [16]): 2.85 µM; LC50 (CCRF-CEM [16]): > 100 µM; TGI (CCRF-CEM [16]): > 100 µM; growth at 0.001 µM (HOP-92): 74%; growth at 10 µM (NCI-H226): 70.3%; growth at 0.1 µM (786-0): 91%
3 | COc1cc(C)cc(-c2nn(CC#N)cc2-c2ccnc(-c3ccc(N(C)C)cc3)c2)c1 | 91 | 98 | 88 | 29 | 16 | -24 | 98 | 107 | 110 | 97 | 0.319 | 1.11 | 106 | 46 | 5 | 87 | 61 | 14 | 18.9 | 103 | LC50 (DU-145 [6]): > 100 µM; growth at 0.01 µM (EKVX [12]): 89%; growth at 0.001 µM (IGROV-1): 103%; GI50 (HCT-15): 0.35 µM; TGI (HCT-15): 8.79 µM; CC50 (HCT-15): > 100 µM; growth at 0.001 µM (CCRF-CEM [13]): 97%; growth at 0.1 µM (SNB-75 [14]): -8%; growth at 0.001 µM (SNB-75 [15]): 95%; GI50 (CCRF-CEM [16]): 0.454 µM; LC50 (CCRF-CEM [16]): > 100 µM; TGI (CCRF-CEM [16]): > 100 µM; growth at 0.001 µM (HOP-92): 102%; growth at 10 µM (NCI-H226): 24.9%; growth at 0.1 µM (786-0): 22%
4 | Cc1cc(O)cc(-c2nn(CC#N)cc2-c2ccnc(-c3ccc(N(C)C)cc3)c2)c1 | 96 | 96 | 91 | 93 | 91 | -11 | 75 | 109 | 99 | 105 | 2.75 | 8.57 | 104 | 94 | 13 | 84 | 101 | 94 | 36.5 | 103 | LC50 (DU-145 [6]): 53.2 µM; growth at 0.01 µM (EKVX [12]): 86%; growth at 0.001 µM (IGROV-1): 107%; GI50 (HCT-15): 3.36 µM; TGI (HCT-15): 18.2 µM; CC50 (HCT-15): > 100 µM; growth at 0.001 µM (CCRF-CEM [13]): 97%; growth at 0.1 µM (SNB-75 [14]): 77%; growth at 0.001 µM (SNB-75 [15]): 83%; GI50 (CCRF-CEM [16]): 3.59 µM; LC50 (CCRF-CEM [16]): > 100 µM; TGI (CCRF-CEM [16]): > 100 µM; growth at 0.001 µM (HOP-92): 80%; growth at 10 µM (NCI-H226): 35.8%; growth at 0.1 µM (786-0): 91%
5 | COc1cc(C)cc(-c2c(-c3ccnc(-c4ccc(N(C)C)cc4)c3)cnn2CC#N)c1 | 97 | 90 | 97 | 34 | 6 | 36 | 65 | 98 | 78 | 101 | 0.113 | 0.334 | 92 | 49 | 31 | -7 | 34 | 11 | 14.9 | 102 | growth at 0.01 µM (EKVX [12]): 81%; growth at 0.001 µM (IGROV-1): 95%; GI50 (HCT-15): 0.0766 µM; TGI (HCT-15): > 100 µM; CC50 (HCT-15): > 100 µM; growth at 0.001 µM (CCRF-CEM [13]): 95%; growth at 0.1 µM (SNB-75 [14]): 6%; growth at 0.001 µM (SNB-75 [15]): 88%; GI50 (CCRF-CEM [16]): 0.237 µM; LC50 (CCRF-CEM [16]): > 100 µM; TGI (CCRF-CEM [16]): > 100 µM; growth at 0.001 µM (HOP-92): 26%; growth at 10 µM (NCI-H226): 39.8%; growth at 0.1 µM (786-0): 6%
